Data as given in ChEMBL document CHEMBL1127825, “Synthesis and in vitro evaluation of 9-anilino-3,6-diaminoacridines active against a multidrug-resistant strain of the malaria parasite Plasmodium falciparum” (J Med Chem, 1994).
pIC50: −log10 of the molar value. Converted amounts (≈) assume the structure as drawn.

Columns and labels:
Plasmodium falciparum [1] = assay: Inhibitory concentration IC50 against Plasmodium falciparum K1 by [3H]hypoxanthine uptake over 24 hr; assay type: functional, organism-based
How it was run: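 K1 strain of P. falciparum (chloroquine- and pyrimethamine-resistant) in infected erythrocyte suspensions at 0.5% initial parasitemia, exposed to drug for 24 h at 37 °C. Read-out is [3H]hypoxanthine incorporation into parasites. IC50 is the concentration giving 50% inhibition relative to untreated controls.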

Jurkat = assay: Concentration required to reduce growth of human jurkat leukemia cells to 50% of control cultures, determined using a 72 hr continuous exposure; assay type: functional, cell-based
How it was run: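 Human Jurkat leukemia cells given continuous drug exposure for 72 h, then counted on a hemocytometer. IC50 is the concentration that cuts cell growth to 50% of untreated controls. Values are means of at least two independent determinations, with variation typically ±15%.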

Plasmodium falciparum [2] = assay: (§1) Inhibitory concentration against Plasmodium falciparum K1 infected erythrocytes; assay type: functional
[3] = In vitro therapeutic index value is the ratio between IC50 values of [J] and [P]; assay type: cell-based; settings: human, Jurkat cells; read-out: TI
Plasmodium falciparum [4] = assay: Inhibitory concentration against Plasmodium falciparum D6 infected erythrocytes; assay type: functional, organism-based
Plasmodium falciparum [5] = assay: Inhibitory concentration against Plasmodium falciparum W2 infected erythrocytes; assay type: functional, organism-based
[6] = target: T1, DNA topoisomerase 2 (Plasmodium falciparum K1) (UniProt P41001); assay: Minimum inhibitory concentration required to completely inhibit topoisomerase II activity from Plasmodium falciparum was determined using P4 DNA […] assay
T1 sequence (whole entry): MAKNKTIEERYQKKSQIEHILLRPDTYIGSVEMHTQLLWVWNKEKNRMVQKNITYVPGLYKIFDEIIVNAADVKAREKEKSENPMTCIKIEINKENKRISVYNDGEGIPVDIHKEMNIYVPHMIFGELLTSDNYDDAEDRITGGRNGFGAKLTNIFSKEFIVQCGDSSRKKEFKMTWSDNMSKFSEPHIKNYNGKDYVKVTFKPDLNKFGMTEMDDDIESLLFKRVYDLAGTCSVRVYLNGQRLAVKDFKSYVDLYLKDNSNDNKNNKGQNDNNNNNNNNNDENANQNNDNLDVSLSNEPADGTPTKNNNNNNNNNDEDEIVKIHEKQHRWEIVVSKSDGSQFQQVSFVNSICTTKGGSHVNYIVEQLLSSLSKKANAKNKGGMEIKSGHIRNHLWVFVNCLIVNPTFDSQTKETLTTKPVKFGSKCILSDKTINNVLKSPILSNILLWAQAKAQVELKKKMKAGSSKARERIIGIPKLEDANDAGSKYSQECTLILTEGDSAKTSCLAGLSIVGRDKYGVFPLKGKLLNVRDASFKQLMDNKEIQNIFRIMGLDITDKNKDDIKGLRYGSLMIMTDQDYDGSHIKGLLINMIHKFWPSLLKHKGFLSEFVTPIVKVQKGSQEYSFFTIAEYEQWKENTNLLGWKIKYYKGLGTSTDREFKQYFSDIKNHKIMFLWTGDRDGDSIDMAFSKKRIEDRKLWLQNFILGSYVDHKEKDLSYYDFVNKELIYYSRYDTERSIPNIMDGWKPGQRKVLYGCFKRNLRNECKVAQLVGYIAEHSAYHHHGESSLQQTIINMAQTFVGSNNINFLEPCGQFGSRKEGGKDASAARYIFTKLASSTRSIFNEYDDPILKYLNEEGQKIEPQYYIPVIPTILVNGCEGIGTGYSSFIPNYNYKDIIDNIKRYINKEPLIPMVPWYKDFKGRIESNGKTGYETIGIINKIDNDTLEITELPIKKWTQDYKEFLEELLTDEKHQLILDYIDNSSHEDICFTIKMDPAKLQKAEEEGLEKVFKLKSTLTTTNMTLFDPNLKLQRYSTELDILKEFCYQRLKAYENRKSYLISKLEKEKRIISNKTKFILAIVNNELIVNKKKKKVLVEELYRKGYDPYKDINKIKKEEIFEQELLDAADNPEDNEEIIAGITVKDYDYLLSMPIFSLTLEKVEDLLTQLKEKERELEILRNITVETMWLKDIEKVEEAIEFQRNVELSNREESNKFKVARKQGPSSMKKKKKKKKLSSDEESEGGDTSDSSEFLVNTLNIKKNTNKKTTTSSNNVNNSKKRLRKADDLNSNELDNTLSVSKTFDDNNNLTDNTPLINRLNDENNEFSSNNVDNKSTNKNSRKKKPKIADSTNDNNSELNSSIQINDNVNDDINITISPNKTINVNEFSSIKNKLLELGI

Plasmodium falciparum [7] = assay: as §1; assay type: functional, organism-based
How it was run: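 Chloroquine- and pyrimethamine-resistant K1 strain in infected erythrocyte suspensions (0.5% initial parasitemia), exposed to drug for 24 h at 37 °C. Read-out: [3H]hypoxanthine incorporation into parasites. IC50 in μM is the concentration that reduces incorporation to 50% of untreated controls.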

[8] = target: DNA topoisomerase II (Homo sapiens) (UniProt P11388+Q02880); assay: Minimum inhibitory concentration required to completely inhibit topoisomerase II activity from jurkat human leukemia cells was determined using P4 DNA unknotting assay
How it was run: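 Enzyme is a partially purified topoisomerase II extract from midlog Jurkat cells, made by sonication in Tris pH 8/KCl/MgCl2/EGTA buffer with protease inhibitors, then PEG/KCl precipitation. Extract is diluted to a set P4 DNA unknotting activity. Proteinase K method scores unknotting and linearization of phage P4 DNA on 0.7% agarose gels stained with ethidium bromide. MIC is the concentration giving complete inhibition.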

Plasmodium falciparum [9] = assay: Minimum inhibitory concentration (IC90) against Plasmodium falciparum K1 infected erythrocytes
Plasmodium falciparum [10] = assay: as above; remark: listed apart in the source

| IC50 (Plasmodium falciparum [2]) [nM] | SMILES | pIC50 (Plasmodium falciparum [1]) | pIC50 (Jurkat) | selectivity ratio [3] | pIC50 (Plasmodium falciparum [4]) | pIC50 (Plasmodium falciparum [5]) | MIC [6] [µM] | pIC50 (Plasmodium falciparum [7]) | MIC [8] [µM] | IC90 (Plasmodium falciparum [9]) [nM] | IC90 (Plasmodium falciparum [10]) [nM] |
| --- | --- | --- | --- | --- | --- | --- | --- | --- | --- | --- | --- |
| 27 | COc1ccc2nc3cc(Cl)ccc3c(Nc3cc(CN4CCCC4)c(O)c(CN4CCCC4)c3)c2n1 [PYRONARIDINE] | 8.57 | 5.40 | 1480 | 9.00 | 9.10 |  |  |  |  |  |
| 250 | CCN(CC)CCCC(C)Nc1ccnc2cc(Cl)ccc12 (stereo not given) [CHLOROQUINE] |  |  |  |  |  |  |  |  |  |  |
|  | CN(C)Cc1ccc(Nc2c3ccc(N)cc3nc3cc(N)ccc23)cc1 | 7.40 | < 4.70 | > 500 | 6.95 | 6.56 | 50 (≈ 17.9 µg/mL) | 7.40 | 20 (≈ 7.15 µg/mL) |  |  |
|  | C=C[C@H]1CN2CC[C@H]1C[C@H]2[C@H](O)c1ccnc2ccc(OC)cc12 [QUININE] |  |  |  | 7.32 | 7.00 |  |  |  | 300 |  |
|  | OC(c1cc(C(F)(F)F)nc2c(C(F)(F)F)cccc12)C1CCCCN1 (stereo not given) [MEFLOQUINE] |  |  |  | 7.77 |  |  |  |  |  | 70 |
